ChEMBL document CHEMBL2346575, “Potential CRF1R PET imaging agents: 1-fluoroalkylsubstituted 5-halo-3-(arylamino)pyrazin-2(1H)-ones” (Bioorg Med Chem Lett, 2013)

Test system: Cerebellum
Assay: Drug uptake in rat cerebellum after 30 mins
Assay type: ADME, tissue-based
Details: in vivo, 0.5 h

Row | Drug uptake [% ID/g] | Compound
1 | 0.29 | COCCN(CCOC)c1nc(C)nc2c(-c3ccc([76Br])cc3Cl)c(C)nn12

Biological target: T1, Corticotropin-releasing factor receptor 1 (Rattus norvegicus, UniProt P35353)
T1 sequence (P35353 whole entry): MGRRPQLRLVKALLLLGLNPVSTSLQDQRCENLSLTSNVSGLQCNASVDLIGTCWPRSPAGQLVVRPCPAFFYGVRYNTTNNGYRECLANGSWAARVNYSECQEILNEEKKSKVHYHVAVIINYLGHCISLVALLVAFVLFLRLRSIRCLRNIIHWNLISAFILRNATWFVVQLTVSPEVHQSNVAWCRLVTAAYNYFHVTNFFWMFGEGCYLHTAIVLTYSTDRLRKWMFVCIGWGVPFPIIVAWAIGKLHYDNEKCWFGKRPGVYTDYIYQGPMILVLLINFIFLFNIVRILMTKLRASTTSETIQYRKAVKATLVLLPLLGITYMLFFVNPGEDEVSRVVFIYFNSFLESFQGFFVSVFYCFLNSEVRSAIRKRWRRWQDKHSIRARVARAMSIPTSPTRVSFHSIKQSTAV
Assay: Displacement of [125I]-o-CRF from CRF1 receptor in rat frontal cortex homogenate after 2 hrs by gamma counting
Assay type: tissue-based
Details: not given
Outline: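 Rat frontal cortex, thawed in 50 mM HEPES (pH 7.0 at 23 °C) with 10 mM MgCl2, 2 mM EGTA and protease inhibitors, then homogenized, spun twice at 32,000×g for 30 min and stored at -70 °C. Membranes (25 µg/well) incubated with 150 pM 125I-o-CRF and test drug, 2 h at 21 °C. Filtered on PEI-treated GF/B, washed with cold PBS/0.01% Triton X-100. Nonspecific binding with 1 µM DMP696.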

Row | Compound | IC50 [nM]
2 | COc1nc(Cl)nc(C)c1Nc1nc(Cl)cn([C@@H](COCCF)C2CC2)c1=O | 19
3 | COc1cc(Cl)c(Nc2nc(C#N)cn([C@@H](COCCF)C3CC3)c2=O)c(Cl)c1 | 7.7
4 | COc1nc(C)c(Nc2nc(Cl)cn(C(CCF)C3CC3)c2=O)c(OC)n1 (racemic) | 53
5 | COc1nc(Cl)nc(C)c1Nc1nc(Br)cn([C@@H](COCCF)C2CC2)c1=O | 14
6 | Cc1cc(C#N)cc(C)c1Nc1nc(Cl)cn([C@@H](COCCF)C2CC2)c1=O | 7.4
7 | N#Cc1cc(F)c(Nc2nc(Cl)cn([C@@H](COCCF)C3CC3)c2=O)cc1F | > 1000

Second part, the molecule after the results:

Row | IC50 [nM] | Compound
8 | 0.46 | COc1cc(Cl)c(Nc2nc(Br)cn([C@@H](COCCF)C3CC3)c2=O)c(Cl)c1
9 | 5 | N#Cc1cc(Cl)c(Nc2nc(Cl)cn([C@@H](COCCF)C3CC3)c2=O)c(Cl)c1
10 | 0.46 | COc1cc(C)c(Nc2nc(Cl)cn([C@@H](COCCF)C3CC3)c2=O)cc1C
11 | 0.61 | COc1cc(C)c(Nc2nc(C)cn([C@@H](CF)C3CC3)c2=O)cc1C
12 | 4.7 | COc1nc(C)c(Nc2nc(C)cn([C@@H](CF)C3CC3)c2=O)cc1C
13 | 0.6 | COc1cc(Cl)c(Nc2nc(Cl)cn([C@@H](COCCF)C3CC3)c2=O)c(Cl)c1
14 | 1.1 | COc1cc(C)c(Nc2nc(Cl)cn([C@@H](CF)C3CC3)c2=O)cc1C
15 | 4.5 | Cc1cc(C#N)cc(Cl)c1Nc1nc(Cl)cn([C@@H](COCCF)C2CC2)c1=O
16 | 3.2 | COc1cc(Cl)c2c(c1)CCN2c1nc(Cl)cn([C@@H](COCCF)C2CC2)c1=O

Test system: Cortex
Assay: Drug uptake in rat cortex after 30 mins
Assay type: ADME, tissue-based
Details: in vivo, 0.5 h

Row | Drug uptake [% ID/g] | Compound
17 | 0.32 | COCCN(CCOC)c1nc(C)nc2c(-c3ccc([76Br])cc3Cl)c(C)nn12

Test system: not listed separately
Assay: Drug uptake in rat pituitary gland
Assay type: ADME, tissue-based
Details: in vivo

Row | Drug uptake [%] | Compound
18 | 5.59 | CCN(CCCC[18F])c1nc(C)nc2c1c(C)cn2-c1c(C)cc(C)cc1C [[18F]FBPPA]

Test system: not listed separately
Assay: Metabolic stability in baboon after 9 mins
Assay type: ADME, organism-based, Papio
Details: in vivo, read-out: Stability

Row | remaining at 0.15 h [%] | Compound
19 | 50 | CCCN(CCC)c1cc(C)nc2c(-c3ccc(N(C)[11CH3])nc3)c(C)nn12

Test system: not listed separately
Assay: Lipophilicity, log D of the compound in octanol-phosphate buffer at pH 7.4 after 30 to 40 mins by shake flask method
Assay type: physicochemical
Details: not given
Outline: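 Phosphate buffer (25 mM, pH ~7.4) and octanol were pre-saturated overnight. Sample (1.0 mg) in 1 mL octanol added to 50 mL octanol-saturated buffer, shaken hard 30–40 min, then left until the layers separated. Each phase analyzed twice by HPLC.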

Row | Compound | logD
20 | COc1nc(Cl)nc(C)c1Nc1nc(Cl)cn([C@@H](COCCF)C2CC2)c1=O | 3.3
21 | COc1cc(Cl)c(Nc2nc(C#N)cn([C@@H](COCCF)C3CC3)c2=O)c(Cl)c1 | 3.4
22 | COc1nc(C)c(Nc2nc(Cl)cn(C(CCF)C3CC3)c2=O)c(OC)n1 (racemic) | 2.9
23 | COc1nc(Cl)nc(C)c1Nc1nc(Br)cn([C@@H](COCCF)C2CC2)c1=O | 3.4
24 | Cc1cc(C#N)cc(C)c1Nc1nc(Cl)cn([C@@H](COCCF)C2CC2)c1=O | 3.4
25 | N#Cc1cc(F)c(Nc2nc(Cl)cn([C@@H](COCCF)C3CC3)c2=O)cc1F | 4.6

Second part, the molecule after the results:

Row | logD | Compound
26 | 4.1 | COc1cc(Cl)c(Nc2nc(Br)cn([C@@H](COCCF)C3CC3)c2=O)c(Cl)c1
27 | 3.6 | N#Cc1cc(Cl)c(Nc2nc(Cl)cn([C@@H](COCCF)C3CC3)c2=O)c(Cl)c1
28 | 4.6 | COc1cc(C)c(Nc2nc(Cl)cn([C@@H](COCCF)C3CC3)c2=O)cc1C
29 | 4.2 | COc1cc(C)c(Nc2nc(C)cn([C@@H](CF)C3CC3)c2=O)cc1C
30 | 4.1 | COc1nc(C)c(Nc2nc(C)cn([C@@H](CF)C3CC3)c2=O)cc1C
31 | 4 | COc1cc(Cl)c(Nc2nc(Cl)cn([C@@H](COCCF)C3CC3)c2=O)c(Cl)c1
32 | 4.5 | COc1cc(C)c(Nc2nc(Cl)cn([C@@H](CF)C3CC3)c2=O)cc1C
33 | 3.7 | Cc1cc(C#N)cc(Cl)c1Nc1nc(Cl)cn([C@@H](COCCF)C2CC2)c1=O
34 | 4 | COc1cc(Cl)c2c(c1)CCN2c1nc(Cl)cn([C@@H](COCCF)C2CC2)c1=O

Test system: not listed separately
Assay: Metabolic stability in baboon after 13 mins
Assay type: ADME, organism-based, Papio
Details: in vivo, read-out: Stability

Row | remaining at 13 min [%] | Compound
35 | 50 | COCCN(CCO[11CH3])c1cc(C)nc2c(-c3ccc(N(C)C)nc3)c(C)nn12 [[11C]DMP696]
